pIC50: −log10 of the molar value. Calls of active or inactive are those of the source. No cut-off for these calls is given here.
What was measured:
[1] = Cytotoxicity against human CEM/VBL100 cells assessed as growth inhibition after 72 hrs by MTT assay; format: functional, cell-based; conditions: CEM/VBL100, 72 h
HeLa = assay: Cytotoxicity against human HeLa cells assessed as growth inhibition after 72 hrs by MTT assay; format: functional, cell-based
HT-29 = assay: Cytotoxicity against human HT-29 cells assessed as growth inhibition after 72 hrs by MTT assay; format: functional, cell-based; conditions: HT-29, 72 h
LoVo = assay: Cytotoxicity against human LoVo cells assessed as growth inhibition after 72 hrs by MTT assay; format: functional, cell-based
CCRF-CEM = assay: Cytotoxicity against human CEM cells assessed as growth inhibition after 72 hrs by MTT assay; format: functional, cell-based
Jurkat = assay: Cytotoxicity against human Jurkat cells assessed as growth inhibition after 72 hrs by MTT assay; format: functional, cell-based
[2] = Cytotoxicity against human SEM cells assessed as growth inhibition after 72 hrs by MTT assay; format: functional, cell-based
MCF7 = assay: Cytotoxicity against human MCF7 cells assessed as growth inhibition after 72 hrs by MTT assay; format: functional, cell-based; conditions: MCF7, 72 h
Tubulin (Bos taurus) = Tubulin (Bos taurus) (UniProt Q6B856+Q862L2+Q862F3); assay: Inhibition of bovine brain tubulin polymerization at 20 uM by turbidimetry
Procedure, shortened: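 Purified bovine brain tubulin (10 μM) preincubated with compound in glutamate buffer at 30 °C, cooled to 0 °C, GTP added, then warmed to 30 °C in cuvettes; assembly followed turbidimetrically; concentrations up to 20 μM.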

inhibition (Tubulin (Bos taurus)) | Structure (SMILES) | pIC50 [1] | pIC50 (HeLa) | pIC50 (HT-29) | pIC50 (LoVo) | pIC50 (CCRF-CEM) | pIC50 (Jurkat) | pIC50 [2] | pIC50 (MCF7)
– | CC[C@]1(O)C[C@@H]2CN(CCc3c([nH]c4ccccc34)[C@@](C(=O)OC)(c3cc4c(cc3OC)N(C)[C@H]3[C@@](O)(C(=O)OC)[C@H](OC(C)=O)[C@]5(CC)C=CCN6CC[C@]43[C@@H]65)C2)C1 [VINBLASTINE] | 7.68 | – | – | – | – | – | – | –
inactive | C=C(Br)C(=O)Nc1cccc(/C=C/C(=O)Nc2ccc(OC)cc2)c1 | – | 6.10 | 5.64 | 6.26 | 7.59 | 6.33 | 7.15 | 5.60
– | C=C(Br)C(=O)Nc1cccc(/C=C/C(=O)Nc2ccc(OCC)cc2)c1 | – | 5.70 | 5.47 | 6.07 | 7.01 | 6.03 | 6.74 | 5.26
– | C=C(Br)C(=O)Nc1cccc(/C=C/C(=O)Nc2ccc(SC(F)(F)F)cc2)c1 | – | 4.72 | 4.40 | 4.53 | 4.82 | 4.52 | 4.90 | 4.52
inactive | C=C(Br)C(=O)Nc1cccc(/C=C/C(=O)Nc2cc(OC)c(OC)c(OC)c2)c1 | – | 6.06 | 5.64 | 6.85 | 7.23 | 6.54 | 7.74 | 5.74
– | C=C(Br)C(=O)Nc1cccc(/C=C/C(=O)Nc2cc(OC)cc(OC)c2)c1 | – | 5.66 | 5.44 | 5.92 | 7.96 | 6.01 | 7.40 | 5.52
– | COc1cccc2c1C(=O)c1c(O)c3c(c(O)c1C2=O)C[C@@](O)(C(=O)CO)C[C@@H]3O[C@H]1C[C@H](N)[C@H](O)[C@H](C)O1 [DOXORUBICIN] | – | – | – | 7.05 | – | – | – | –
– | C=C(Br)C(=O)Nc1cccc(/C=C/C(=O)Nc2ccc(OC(F)(F)F)cc2)c1 | – | 4.54 | 4.21 | 4.52 | 4.89 | 4.52 | 4.71 | 4.36
– | C=C(Br)C(=O)Nc1cccc(/C=C/C(=O)Nc2ccccc2)c1 | – | 5.14 | 4.78 | 5.41 | 6.72 | 5.30 | 5.96 | 4.56
– | C=C(Br)C(=O)Nc1ccc(/C=C/C(=O)Nc2ccc(OC)cc2)cc1 | – | 5.80 | 5.51 | 7.22 | 7.66 | 5.85 | 7.10 | 5.52
– | C=C(Br)C(=O)Nc1cccc(/C=C/C(=O)Nc2cccc(F)c2)c1 | – | 5.92 | 5.34 | 6.00 | 4.59 | 6.00 | 6.21 | 5.48
– | COc1cc(NC(=O)/C=C/c2cccc(OCc3ccccc3)c2)cc(OC)c1OC | – | 5.66 | 5.44 | 4.66 | 4.76 | 5.46 | 5.07 | 5.62
– | C=C(Br)C(=O)Nc1cccc(/C=C/C(=O)Nc2ccc(C)cc2)c1 | – | 5.82 | 5.92 | 5.82 | 6.57 | 6.62 | 6.72 | 5.60
– | COc1cc(NC(=O)/C=C/c2cccc(N)c2)cc(OC)c1OC | – | 4.27 | 4.20 | 4.34 | 4.39 | 4.36 | 5.55 | 4.26
– | C=C(Br)C(=O)Nc1cccc(/C=C/C(=O)Nc2ccc(Cl)cc2)c1 | – | 5.55 | 5.10 | 5.23 | 6.34 | 5.59 | 5.92 | 4.96
inactive | C=C(Br)C(=O)Nc1cccc(/C=C/C(=O)Nc2ccc(F)c(F)c2)c1 | – | 5.72 | 5.06 | 6.27 | 7.89 | 6.26 | 7.05 | 5.57
inactive | C=C(Br)C(=O)Nc1cccc(/C=C/C(=O)Nc2ccc(OC)c(OC)c2)c1 | – | 6.25 | 5.72 | 6.82 | 7.68 | 6.72 | 8.52 | 5.55
– | C=C(Br)C(=O)Nc1cccc(/C=C/C(=O)Nc2cccc3ccccc23)c1 | – | 5.85 | 5.19 | 5.94 | 5.74 | 6.17 | 6.08 | 5.55
– | C=C(Br)C(=O)Nc1cccc(/C=C/C(=O)NCc2ccc(C)cc2)c1 | – | 5.77 | 5.57 | 5.72 | 6.26 | 6.13 | 5.89 | 5.66
– | C=C(Br)C(=O)Nc1cccc(/C=C/C(=O)Nc2ccc(F)cc2)c1 | – | 4.77 | 4.44 | 5.32 | 4.78 | 5.21 | 5.08 | 4.87
– | COc1cccc(/C=C/C(=O)Nc2cc(OC)c(OC)c(OC)c2)c1 | – | 4.78 | 4.36 | 4.37 | 4.63 | 4.90 | 4.74 | 4.57
